In ChEMBL document CHEMBL3763043, “Synthesis and biological evaluation of new fluorinated and chlorinated indenoisoquinoline topoisomerase I poisons” (Bioorg Med Chem, 2016):

system: not listed separately; test: Cytotoxicity against human OVCAR3 cells by MTT assay; assay type: functional; settings: OVCAR-3
Outline: (§1)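 NCI-60 screen: a single-dose 10 μM pre-test, then a five-concentration assay for promoted compounds. GI₅₀ is the concentration giving 50% growth inhibition versus control, taken from concentration-response curves. GI₅₀ values below the lowest concentration were recorded as 10 nM, and values above the range at the top concentration.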

Row | SMILES | GI50
1 | O=C1c2cc3c(cc2-c2c1c1ccc(Cl)cc1c(=O)n2CCCNCCO)OCO3 | 1320 nM
2 | O=C1c2cc3c(cc2-c2c1c1ccc(F)cc1c(=O)n2C[C@H](O)CO)OCO3 | 182 nM
3 | COc1cc2c3c(n(CCCNCCO)c(=O)c2cc1OC)-c1cc2c(cc1C3=O)OCO2 [LMP-744] | 1500 nM
4 | O=C1c2cc3c(cc2-c2c1c1cc(Cl)c(Cl)cc1c(=O)n2CCCn1ccnc1)OCO3 | 43 nM
5 | O=C1c2cc3c(cc2-c2c1c1ccc(Cl)cc1c(=O)n2CCCn1ccnc1)OCO3 | 40 nM

target: Tyrosyl-DNA phosphodiesterase 1 (Homo sapiens, UniProt Q9NUW8); test: Inhibition of recombinant TDP1 (unknown origin) using 5'-[32P]-labeled single-stranded DNA oligonucleotide containing 3'-phosphotyrosine (N14Y) as substrate for 15 mins by PAGE assay; settings: not given
Sequence (Q9NUW8 whole entry): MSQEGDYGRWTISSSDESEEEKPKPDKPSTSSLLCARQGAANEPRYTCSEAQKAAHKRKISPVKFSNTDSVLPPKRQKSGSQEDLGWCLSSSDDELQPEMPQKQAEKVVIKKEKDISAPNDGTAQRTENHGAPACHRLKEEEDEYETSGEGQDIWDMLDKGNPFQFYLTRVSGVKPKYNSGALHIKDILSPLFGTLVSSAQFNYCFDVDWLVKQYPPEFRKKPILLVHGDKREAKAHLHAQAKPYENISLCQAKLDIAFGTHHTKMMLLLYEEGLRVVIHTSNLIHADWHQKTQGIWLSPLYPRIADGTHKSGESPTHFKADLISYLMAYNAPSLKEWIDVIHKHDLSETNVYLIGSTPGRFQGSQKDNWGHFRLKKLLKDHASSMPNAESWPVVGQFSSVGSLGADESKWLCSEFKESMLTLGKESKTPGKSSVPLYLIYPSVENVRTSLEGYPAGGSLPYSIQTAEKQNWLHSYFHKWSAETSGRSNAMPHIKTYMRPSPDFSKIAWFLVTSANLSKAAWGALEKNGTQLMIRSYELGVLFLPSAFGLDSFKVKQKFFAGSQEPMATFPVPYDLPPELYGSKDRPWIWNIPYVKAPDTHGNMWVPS

Row | SMILES | IC50
6 | O=C1c2cc3c(cc2-c2c1c1ccc(Cl)cc1c(=O)n2CCCNCCO)OCO3 | 6300 nM

target: T1, DNA topoisomerase 1 (Homo sapiens) (UniProt P11387); test: Activity at recombinant Top1 (unknown origin) using 3'-[32P]-labeled double-stranded DNA (117 bp) as substrate assessed as induction of DNA cleavage at 0.1 to 100 uM incubated for 20 mins by electrophoretic assay relative to 1 uM camptothecin; settings: not given
T1 sequence (whole entry): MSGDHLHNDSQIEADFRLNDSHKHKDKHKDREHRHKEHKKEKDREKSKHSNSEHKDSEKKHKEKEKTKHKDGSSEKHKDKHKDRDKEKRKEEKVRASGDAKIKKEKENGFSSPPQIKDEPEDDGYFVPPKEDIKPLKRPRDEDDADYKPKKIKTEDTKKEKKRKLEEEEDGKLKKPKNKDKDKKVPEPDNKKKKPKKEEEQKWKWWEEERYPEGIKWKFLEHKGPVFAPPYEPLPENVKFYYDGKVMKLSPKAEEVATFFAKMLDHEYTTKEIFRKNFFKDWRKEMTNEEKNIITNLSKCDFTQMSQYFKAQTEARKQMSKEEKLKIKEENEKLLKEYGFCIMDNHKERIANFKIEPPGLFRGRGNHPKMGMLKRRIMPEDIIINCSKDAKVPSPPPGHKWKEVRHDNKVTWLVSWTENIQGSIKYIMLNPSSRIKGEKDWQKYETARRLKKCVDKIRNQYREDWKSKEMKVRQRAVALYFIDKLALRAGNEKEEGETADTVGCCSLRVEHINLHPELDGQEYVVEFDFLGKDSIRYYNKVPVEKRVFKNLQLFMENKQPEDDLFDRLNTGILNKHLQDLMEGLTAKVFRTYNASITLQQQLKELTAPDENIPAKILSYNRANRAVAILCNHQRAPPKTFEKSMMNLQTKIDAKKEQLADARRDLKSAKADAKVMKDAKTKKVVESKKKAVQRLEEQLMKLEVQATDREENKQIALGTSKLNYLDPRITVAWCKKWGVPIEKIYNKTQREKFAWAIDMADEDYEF

Row | SMILES | Activity
7 | O=C1c2cc3c(cc2-c2c1c1ccc(Cl)cc1c(=O)n2C[C@H](O)[C@H](O)[C@H](O)CO)OCO3 | 20%
8 | O=C1c2cc3c(cc2-c2c1c1ccc(Cl)cc1c(=O)n2CCCNCCO)OCO3 | 75%
9 | O=C1c2cc3c(cc2-c2c1c1ccc(Cl)cc1c(=O)n2CCCN1CCOCC1)OCO3 | 20%
10 | O=C1c2cc3c(cc2-c2c1c1ccc(F)cc1c(=O)n2C[C@H](O)CO)OCO3 | 100%
11 | COc1cc2c3c(n(CCCNCCO)c(=O)c2cc1OC)-c1cc2c(cc1C3=O)OCO2 [LMP-744] | 100%
12 | O=C1c2cc3c(cc2-c2c1c1cc(Cl)c(Cl)cc1c(=O)n2CCCn1ccnc1)OCO3 | 20%
13 | O=C1c2cc3c(cc2-c2c1c1ccc(Cl)cc1c(=O)n2CCCn1ccnc1)OCO3 | 50%
14 | O=C1c2cc3c(cc2-c2c1c1ccc(F)cc1c(=O)n2CCCN1CCOCC1)OCO3 | 20%

target: T2, Tyrosyl-DNA phosphodiesterase 2 (Homo sapiens, UniProt O95551); test: Inhibition of recombinant human TDP2 using alpha32P-cordycepin-[…]-labeled 19-mer single-stranded oligonucleotide DNA containing 5'-phosphotyrosine (Y19) for 15 mins by PAGE assay; settings: not given
T2 sequence (O95551 whole entry): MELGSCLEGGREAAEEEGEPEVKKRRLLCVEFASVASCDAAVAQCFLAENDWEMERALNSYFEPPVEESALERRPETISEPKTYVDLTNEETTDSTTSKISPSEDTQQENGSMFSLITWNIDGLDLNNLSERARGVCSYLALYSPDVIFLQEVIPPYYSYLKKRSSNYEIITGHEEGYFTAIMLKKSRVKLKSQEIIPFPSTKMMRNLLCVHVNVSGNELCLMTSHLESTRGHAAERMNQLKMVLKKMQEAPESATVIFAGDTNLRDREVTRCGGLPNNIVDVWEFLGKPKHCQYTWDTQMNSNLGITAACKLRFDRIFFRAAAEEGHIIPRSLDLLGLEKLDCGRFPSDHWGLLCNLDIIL

Row | SMILES | IC50
15 | O=C1c2cc3c(cc2-c2c1c1ccc(Cl)cc1c(=O)n2CCCNCCO)OCO3 | 8900 nM

system: not listed separately; test: Cytotoxicity against human DU145 cells by MTT assay; assay type: functional; settings: DU-145; outline: as §1

Row | SMILES | GI50
16 | O=C1c2cc3c(cc2-c2c1c1ccc(Cl)cc1c(=O)n2CCCNCCO)OCO3 | 59 nM
17 | O=C1c2cc3c(cc2-c2c1c1ccc(F)cc1c(=O)n2C[C@H](O)CO)OCO3 | 102 nM
18 | O=C1c2cc3c(cc2-c2c1c1cc(Cl)c(Cl)cc1c(=O)n2CCCn1ccnc1)OCO3 | < 10 nM
19 | O=C1c2cc3c(cc2-c2c1c1ccc(Cl)cc1c(=O)n2CCCn1ccnc1)OCO3 | < 10 nM

system: not listed separately; test: Cytotoxicity against human UACC62 cells by MTT assay; assay type: functional; settings: UACC-62; outline: as §1

Row | SMILES | GI50
20 | O=C1c2cc3c(cc2-c2c1c1ccc(Cl)cc1c(=O)n2CCCNCCO)OCO3 | 43 nM
21 | O=C1c2cc3c(cc2-c2c1c1ccc(F)cc1c(=O)n2C[C@H](O)CO)OCO3 | 45 nM
22 | O=C1c2cc3c(cc2-c2c1c1cc(Cl)c(Cl)cc1c(=O)n2CCCn1ccnc1)OCO3 | < 10 nM
23 | O=C1c2cc3c(cc2-c2c1c1ccc(Cl)cc1c(=O)n2CCCn1ccnc1)OCO3 | < 10 nM

system: MCF7; test: Cytotoxicity against human MCF7 cells by MTT assay; assay type: functional; settings: not given; outline: as §1

Row | SMILES | GI50
24 | O=C1c2cc3c(cc2-c2c1c1ccc(Cl)cc1c(=O)n2CCCNCCO)OCO3 | 18 nM
25 | O=C1c2cc3c(cc2-c2c1c1ccc(F)cc1c(=O)n2C[C@H](O)CO)OCO3 | 32 nM
26 | O=C1c2cc3c(cc2-c2c1c1cc(Cl)c(Cl)cc1c(=O)n2CCCn1ccnc1)OCO3 | < 10 nM
27 | O=C1c2cc3c(cc2-c2c1c1ccc(Cl)cc1c(=O)n2CCCn1ccnc1)OCO3 | < 10 nM

system: not listed separately; test: Cytotoxicity against human HCT116 cells by MTT assay; assay type: functional; settings: HCT-116; outline: as §1

Row | SMILES | GI50
28 | O=C1c2cc3c(cc2-c2c1c1ccc(Cl)cc1c(=O)n2CCCNCCO)OCO3 | 105 nM
29 | O=C1c2cc3c(cc2-c2c1c1ccc(F)cc1c(=O)n2C[C@H](O)CO)OCO3 | 79 nM
30 | COc1cc2c3c(n(CCCNCCO)c(=O)c2cc1OC)-c1cc2c(cc1C3=O)OCO2 [LMP-744] | 150 nM
31 | O=C1c2cc3c(cc2-c2c1c1cc(Cl)c(Cl)cc1c(=O)n2CCCn1ccnc1)OCO3 | < 10 nM
32 | O=C1c2cc3c(cc2-c2c1c1ccc(Cl)cc1c(=O)n2CCCn1ccnc1)OCO3 | < 10 nM

system: not listed separately; test: Cytotoxicity against human HOP62 cells by MTT assay; assay type: functional; settings: HOP-62; outline: as §1

Row | SMILES | GI50
33 | O=C1c2cc3c(cc2-c2c1c1ccc(Cl)cc1c(=O)n2CCCNCCO)OCO3 | 71 nM
34 | O=C1c2cc3c(cc2-c2c1c1ccc(F)cc1c(=O)n2C[C@H](O)CO)OCO3 | 49 nM
35 | COc1cc2c3c(n(CCCNCCO)c(=O)c2cc1OC)-c1cc2c(cc1C3=O)OCO2 [LMP-744] | 10 nM
36 | O=C1c2cc3c(cc2-c2c1c1cc(Cl)c(Cl)cc1c(=O)n2CCCn1ccnc1)OCO3 | < 10 nM
37 | O=C1c2cc3c(cc2-c2c1c1ccc(Cl)cc1c(=O)n2CCCn1ccnc1)OCO3 | < 10 nM

system: not listed separately; test: Cytotoxicity against human SF539 cells by MTT assay; assay type: functional; settings: SF-539; outline: as §1

Row | SMILES | GI50
38 | O=C1c2cc3c(cc2-c2c1c1ccc(Cl)cc1c(=O)n2CCCNCCO)OCO3 | 240 nM
39 | O=C1c2cc3c(cc2-c2c1c1ccc(F)cc1c(=O)n2C[C@H](O)CO)OCO3 | 51 nM
40 | COc1cc2c3c(n(CCCNCCO)c(=O)c2cc1OC)-c1cc2c(cc1C3=O)OCO2 [LMP-744] | 90 nM
41 | O=C1c2cc3c(cc2-c2c1c1cc(Cl)c(Cl)cc1c(=O)n2CCCn1ccnc1)OCO3 | < 10 nM
42 | O=C1c2cc3c(cc2-c2c1c1ccc(Cl)cc1c(=O)n2CCCn1ccnc1)OCO3 | < 10 nM

system: SN12C; test: Cytotoxicity against human SN12C cells by MTT assay; assay type: functional; settings: not given; outline: as §1

Row | SMILES | GI50
43 | O=C1c2cc3c(cc2-c2c1c1ccc(Cl)cc1c(=O)n2CCCNCCO)OCO3 | 1070 nM
44 | O=C1c2cc3c(cc2-c2c1c1ccc(F)cc1c(=O)n2C[C@H](O)CO)OCO3 | 76 nM
45 | COc1cc2c3c(n(CCCNCCO)c(=O)c2cc1OC)-c1cc2c(cc1C3=O)OCO2 [LMP-744] | 10 nM
46 | O=C1c2cc3c(cc2-c2c1c1cc(Cl)c(Cl)cc1c(=O)n2CCCn1ccnc1)OCO3 | < 10 nM
47 | O=C1c2cc3c(cc2-c2c1c1ccc(Cl)cc1c(=O)n2CCCn1ccnc1)OCO3 | < 10 nM
